Results on one molecule are retold here after ChEMBL document CHEMBL3616369, “N-O-Isopropyl Sulfonamido-Based Hydroxamates as Matrix Metalloproteinase Inhibitors: Hit Selection and in Vivo Antiangiogenic Activity” (J Med Chem, 2015).

Calls of active or inactive are those of the source. The rule behind the calls is not given here.

What is called IC50 is the concentration needed to halve the response being measured.

Data set [1] concerns HUVEC. Put plainly: Inhibition of FBS-induced cell morphogenesis in human HUVEC after 6 hrs by matrigel assay. It counts as functional, cell-based. In outline: (§1)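 Matrigel (10 mg/mL) polymerized 1 h at 37 °C. HUVEC (50x10^4/well) in complete medium with 10% FBS, with or without inhibitor at various concentrations, layered on top. After 6 h, capillary-like organization imaged by inverted microscope; mesh number counted as tubulogenic efficiency.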

Data set [2] has as its system HUVEC. Put plainly: Inhibition of FBS-induced network efficiency of human HUVEC assessed as reduction of number of meshes at 0.001 to 10 uM after 6 hrs by matrigel assay. It counts as functional, cell-based. An outline of the steps: as §1
Data set [3] has as its target T1, 72 kDa type IV collagenase (Homo sapiens, UniProt P08253). The data set can be described thus: Inhibition of MMP2 gelatinase activity in human HUVEC by gel zymography. An outline of the steps: (§2)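 Gelatin zymography on 10% polyacrylamide gels with 0.1% gelatin and SDS, samples unheated. Gels renatured 30 min at room temperature. Either untreated-HUVEC conditioned medium run and gel lane slices developed overnight at 37 °C in developing buffer containing inhibitor, or medium from inhibitor-treated HUVEC developed overnight without inhibitor. Coomassie stained; bands quantified by densitometry.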

Data set [4] deals with T2, Matrix metalloproteinase-9 (Homo sapiens, UniProt P14780). The data set can be described thus: Inhibition of MMP9 gelatinase activity in human HUVEC at 0.001 uM by gel zymography. In outline:
as §2

Data set [5] deals with T2, Matrix metalloproteinase-9. Put plainly: Inhibition of MMP9 in HUVEC assessed as suppression of protein release at 10 uM after 24 hrs by Western blot analysis. In outline:
(§3)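 HUVEC (2x10^6) seeded, attached one day, starved 6 h in serum-free medium with 2% BSA. Pre-treated 3 h with 30 nM PMA, then exposed to inhibitor (10 µM) or DMSO vehicle for 24 h. Conditioned media and cell proteins collected. Equal protein on 10% SDS-PAGE, PVDF blot, milk block, anti-MMP-2, MMP-9 and β-actin antibodies, HRP/ECL detection.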
On the technique in general: Immunoblotting shows a protein as a band on a membrane.

The subject of data set [6] is HUVEC. Put plainly: Inhibition of FBS-induced cell invasion in human HUVEC after overnight incubation using modified Boyden chambers. It counts as functional, cell-based. In outline:
(§4)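 Modified Boyden chamber. HUVEC (5x10^4), PBS-washed, in serum-free medium with or without inhibitor in upper compartment; 10% FBS or serum-free medium below. 8 µm polycarbonate filters coated with collagen 50 µg/mL (migration, 6 h) or matrigel 1 mg/mL (invasion, overnight). Cells on lower surface ethanol-fixed, stained, counted blind in eight fields. Three experiments in duplicate; one-way ANOVA.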

The next data set addresses Stromelysin-1 (Homo sapiens, UniProt P08254). Put plainly: Inhibition of recombinant human activated-MMP3 using Mca-Lys-Pro-Leu-Gly-Leu-Dap(Dnp)-Ala-Arg-NH2 as fluorogenic substrate incubated for 4 hrs followed by substrate addition measured every 10 secs for 20 mins by fluorometric assay. An outline of the steps:
(§5)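 Recombinant human MMPs. Pro-forms activated with APMA: MMP-2 2 mM 1 h, MMP-9 1 mM 1 h, MMP-1 2 mM 2 h, MMP-13 1 mM 35 min, all 37 °C. MMP-3 activated with trypsin 4.4 µg/mL 30 min, then soybean trypsin inhibitor. Final enzyme 0.5 (MMP-2), 1.3 (MMP-9), 1.0 (MMP-14cd), 2.0 (MMP-1), 0.66 (MMP-13), 5 nM (MMP-3). Preincubated with inhibitor 4 h at 25 °C in Tris 50 mM pH 7.5, NaCl 150 mM, CaCl2 10 mM, Brij 35 0.05%, DMSO 1%. Substrate 2 µM final; fluorescence (ex 325/em 395 nm) every 10 s for 20 min. IC50 from vi/vo = 1/(1+[I]/IC50).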

Data set [7] in a line: Induction of apoptosis in human HUVEC assessed as cell viability at 0.001 to 10 uM after 18 hrs using Annexin-V and 7-amino-actinomycin-D staining by flow fluorocytometry analysis. It counts as cell-based. Particulars: HUVEC cells, read-out: Activity. An outline of the steps: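 HUVEC (1x10^5) plated in six-well plates, adhered overnight. Treated in growth medium with inhibitor (10 nM–10 µM) or hydrogen peroxide (100–200 µM) overnight. Stained 15 min at room temperature in the dark with FITC-Annexin V and 7-AAD in HEPES/NaCl/CaCl2 binding buffer pH 7.4. Analysed by flow cytometry.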

The species entered for data set [8] is Mus musculus. The data set can be described thus: Antiangiogenic activity in C57/BL6 mouse matrigel sponge assay model assessed as reduction of VEGF-A, TNFalpha and heparin-induced number of CD45-/CD31+ cells treated in plugs by flow cytometry. It counts as functional, organism-based. An outline of the steps:
(§6)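 Matrigel (0.6 mL final) with VTH mix (VEGF-A 100 ng/mL, TNF-α 2 ng/mL, heparin 25 UI/mL), with or without inhibitor at 0.1-1-10 µM, injected s.c. into flanks of male C57/BL6 mice; some groups also given 0.1-1-10 µM i.p. at day 0; 8 mice/group. Plugs recovered after four days. Read-outs: hemoglobin by Drabkin reagent; collagenase IV digest, flow cytometry for CD31+ cells within CD45−CD3− gate. Mean ± SEM.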
(In general: A flow cytometer gives signals particle by particle.)

Data set [9] concerns HUVEC. The data set can be described thus: Inhibition of cell migration in human HUVEC after 6 hrs using modified Boyden chambers. It counts as functional, cell-based. An outline of the steps: as §4
Data set [10] concerns HUVEC. Put plainly: Inhibition of PMA-stimulated MMP2 protein expression in human HUVEC after 24 hrs by Western blot analysis relative to control. It counts as functional. In outline: as §3
For data set [11], the system named is HUVEC. The data set can be described thus: Cytotoxicity against human HUVEC assessed as reduction of cell growth at 0.001 to 10 uM after 24 to 96 hrs by MTT assay. Particulars: in the assay text read “0.01 to 10 uM” for “0.001 to 10 uM”. It counts as cell-based. An outline of the steps:
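HUVEC (passages 3–6) seeded at 1000/well in complete medium. After adhesion, fresh medium with or without inhibitor, 10 nM–10 µM. Incubated 24, 48, 72 and 96 h; MTT absorbance read at 570 nm.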
In general terms: Formazan colour is commonly taken as a measure of viable cells.

The target in data set [12] is T2, Matrix metalloproteinase-9. Put plainly: Inhibition of MMP9 gelatinase activity in human HUVEC by gel zymography. An outline of the steps: as §2
Data set [13] concerns the target T1, 72 kDa type IV collagenase. Put plainly: Inhibition of MMP2 gelatinase activity in human HUVEC at 0.001 uM by gel zymography. An outline of the steps:
as §2

For data set [14], the target named is T2, Matrix metalloproteinase-9. The data set can be described thus: Inhibition of MMP9 in HUVEC assessed as suppression of protein production at 10 uM after 24 hrs by Western blot analysis. An outline of the steps:
as §3

Data set [15] concerns Mus musculus. Put plainly: Antiangiogenic activity in ip dosed C57/BL6 mouse matrigel sponge assay model assessed as reduction of VEGF-A, TNFalpha and heparin-induced number of CD45-/CD31+ cells after 4 days by flow cytometry. It counts as functional, organism-based. An outline of the steps: as §6
The target in data set [16] is T1, 72 kDa type IV collagenase. The data set can be described thus: Inhibition of MMP2 in HUVEC assessed as suppression of protein production at 10 uM after 24 hrs by Western blot analysis. An outline of the steps:
as §3

Data set [17] relates to HUVEC. Put plainly: Inhibition of cell migration in human HUVEC at 0.001 to 10 uM after 6 hrs using modified Boyden chambers. It counts as functional, cell-based. In outline:
as §4

In data set [18] the target is T1, 72 kDa type IV collagenase. The data set can be described thus: Inhibition of MMP2 in HUVEC assessed as suppression of protein release at 10 uM after 24 hrs by Western blot analysis. An outline of the steps:
as §3

Data set [19] concerns the target T2, Matrix metalloproteinase-9. Put plainly: Inhibition of recombinant human activated-MMP9 using Mca-Lys-Pro-Leu-Gly-Leu-Dap(Dnp)-Ala-Arg-NH2 as fluorogenic substrate incubated for 4 hrs followed by substrate addition measured every 10 secs for 20 mins by fluorometric assay. In outline:
as §5

T1 sequence (P08253 110-660 limits assumed): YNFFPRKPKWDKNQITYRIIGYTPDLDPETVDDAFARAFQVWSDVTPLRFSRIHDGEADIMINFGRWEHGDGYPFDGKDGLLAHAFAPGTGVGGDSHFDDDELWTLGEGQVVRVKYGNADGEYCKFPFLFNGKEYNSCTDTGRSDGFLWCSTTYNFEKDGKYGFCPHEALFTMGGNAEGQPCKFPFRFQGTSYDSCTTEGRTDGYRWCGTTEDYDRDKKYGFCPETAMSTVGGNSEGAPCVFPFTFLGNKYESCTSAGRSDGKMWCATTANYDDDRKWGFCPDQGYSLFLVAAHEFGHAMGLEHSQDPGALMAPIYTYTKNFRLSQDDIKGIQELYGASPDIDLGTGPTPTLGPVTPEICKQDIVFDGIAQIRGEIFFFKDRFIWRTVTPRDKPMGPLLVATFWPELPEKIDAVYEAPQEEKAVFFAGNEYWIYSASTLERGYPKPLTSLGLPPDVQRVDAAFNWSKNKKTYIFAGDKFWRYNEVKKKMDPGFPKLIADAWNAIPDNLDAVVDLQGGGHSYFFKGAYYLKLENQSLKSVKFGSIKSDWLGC
T2 sequence (P14780 whole entry): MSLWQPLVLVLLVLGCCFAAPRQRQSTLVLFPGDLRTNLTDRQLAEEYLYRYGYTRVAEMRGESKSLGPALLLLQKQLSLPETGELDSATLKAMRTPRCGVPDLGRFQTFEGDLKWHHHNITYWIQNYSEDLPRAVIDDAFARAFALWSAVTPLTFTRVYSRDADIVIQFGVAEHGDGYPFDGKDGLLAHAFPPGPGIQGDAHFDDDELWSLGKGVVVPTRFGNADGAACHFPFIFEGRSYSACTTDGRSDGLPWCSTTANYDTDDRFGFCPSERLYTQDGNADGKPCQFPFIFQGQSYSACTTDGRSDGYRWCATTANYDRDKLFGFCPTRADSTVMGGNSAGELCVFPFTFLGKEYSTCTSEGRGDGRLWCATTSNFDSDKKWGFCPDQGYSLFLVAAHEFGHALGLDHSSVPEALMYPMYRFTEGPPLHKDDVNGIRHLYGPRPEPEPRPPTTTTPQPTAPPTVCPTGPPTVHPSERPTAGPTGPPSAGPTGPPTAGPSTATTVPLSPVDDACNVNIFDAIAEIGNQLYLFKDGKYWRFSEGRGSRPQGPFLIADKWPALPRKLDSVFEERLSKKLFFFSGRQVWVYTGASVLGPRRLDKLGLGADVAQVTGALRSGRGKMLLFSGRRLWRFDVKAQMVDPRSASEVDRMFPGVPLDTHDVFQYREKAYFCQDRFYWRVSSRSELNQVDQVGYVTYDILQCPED
Chain of Stromelysin-1 (P08254 whole entry): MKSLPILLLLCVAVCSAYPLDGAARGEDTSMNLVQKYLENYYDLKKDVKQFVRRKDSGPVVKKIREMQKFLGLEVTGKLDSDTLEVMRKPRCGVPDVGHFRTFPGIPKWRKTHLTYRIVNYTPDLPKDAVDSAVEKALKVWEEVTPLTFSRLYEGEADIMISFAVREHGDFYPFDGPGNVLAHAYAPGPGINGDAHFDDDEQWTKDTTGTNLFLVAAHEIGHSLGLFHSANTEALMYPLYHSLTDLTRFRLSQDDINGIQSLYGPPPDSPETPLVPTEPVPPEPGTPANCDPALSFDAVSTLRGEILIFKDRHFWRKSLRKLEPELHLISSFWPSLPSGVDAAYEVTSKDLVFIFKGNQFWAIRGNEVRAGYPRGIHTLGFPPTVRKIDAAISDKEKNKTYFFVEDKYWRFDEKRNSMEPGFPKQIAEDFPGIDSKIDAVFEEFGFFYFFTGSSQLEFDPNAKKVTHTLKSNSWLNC

Turning to `COc1ccc(-c2ccc(S(=O)(=O)N(OC(C)C)[C@H](CCN3C(=O)c4ccccc4C3=O)C(=O)NO)cc2)cc1`, the inhibition result (in the data set on HUVEC [1]; in data set [3]; in the data set on HUVEC [6]; in the data set filed under Mus musculus [8]; with HUVEC [9]; in data set [12]) was “Dose-dependent effect” in each case. The inhibition result in the data set with Mus musculus [15] is “Dose-dependent effect”. In addition, the inhibition entry (in the data set with HUVEC [2]; in data set [4]; in [5]; in [13]; in data set [14]; in data set [16]) was “Active” throughout. Further, the inhibition result (in the data set on HUVEC [17]; in data set [18]) was “Active” throughout. In addition, the values for the IC50 (at Stromelysin-1; in [19]) were 105 nM and 0.43 nM, respectively. Moreover, in data set [7], the viability at 18 h, up to 10 µM came out at 85%. The “fold change (FC)” value with HUVEC [10] is given as 0.6. In addition, the Activity entry in the data set with HUVEC [11] is on record as “Non-toxic”.
